Bioassay records deposited in PubChem by several laboratories.
Only some compounds are listed: those with a hit (about 5.2% of all), similar ones and a draw of the others.
AP complement – alternative complement pathway inhibitors, primary screen, biochemical, ELISA, human serum, orthogonally pooled compounds; LPS-coated ELISA, C3 deposition; tested in compound mixtures; inhibition, % at 5 µM; 62,000 compounds, 0.08% hits; AID 1235, 2008;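 active = inhibition above 30% in each of the two pooled mixtures holding the compound, so the lower value exceeds 30%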
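Medium: diluted human serum in Mg2+-EGTA GVB++. Assay system: human serum complement alternative pathway, C3 deposition onto LPS. Also added: Plate-bound LPS. Technique: Anti-C3 ELISA, OD 450 nm. Measure: percent inhibition. Incubation: 1 h at 37 °C. Dosing: 5 µM each compound, pools of ten, 50 µM per pool.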
E coli WT exp – growth inhibitors of wild-type E. coli, primary screen, strain BW25113, expanded library, OD600; OD600 absorbance; growth inhibition, % at 100 µM; 98,000 compounds, 0.15% hits; AID 710, 2007;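 active = growth inhibition above about 50% at one test dose, limit read from the data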;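 note: growth measured after 20 h incubation at 37 °C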
WNV NS2B-NS3 inh – inhibitors of WNV NS2B-NS3 protease, primary screen, biochemical, fluorogenic substrate; Genome polyprotein (West Nile virus), P06935; fluorogenic substrate Ex360/Em465; stronger effect = lower value; 65,000 compounds, 0.18% hits; z-score (concentration not given with the values); AID 577, 2007; in the data active = z-score below about -3
M1 antag – antagonists of rat M1 muscarinic receptor; CHO-M1 cells, Fluo-4 calcium, ACh EC80 antagonist mode; stronger effect = lower value; B-score at 10 µM; 64,000 compounds, 3.4% hits; AID 628, 2007;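 active = calcium fluorescence response, raw or row-and-column corrected B-score, differing from the plate sample mean either way at a set confidence level, mostly lower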
Target sequence (P08482 whole entry, looked up): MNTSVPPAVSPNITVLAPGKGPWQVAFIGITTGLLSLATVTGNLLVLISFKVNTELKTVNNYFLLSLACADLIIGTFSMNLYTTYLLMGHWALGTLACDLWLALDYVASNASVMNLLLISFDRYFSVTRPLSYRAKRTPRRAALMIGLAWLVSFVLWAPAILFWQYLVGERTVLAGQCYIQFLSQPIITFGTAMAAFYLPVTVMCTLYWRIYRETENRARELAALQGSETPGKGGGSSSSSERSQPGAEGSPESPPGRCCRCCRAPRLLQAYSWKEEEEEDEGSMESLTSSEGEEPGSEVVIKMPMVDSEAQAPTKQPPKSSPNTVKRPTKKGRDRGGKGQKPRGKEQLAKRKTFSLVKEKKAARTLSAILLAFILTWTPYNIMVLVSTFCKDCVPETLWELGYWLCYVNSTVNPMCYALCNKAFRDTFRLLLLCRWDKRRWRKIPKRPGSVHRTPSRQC
tolC growth inh – growth inhibitors of E. coli tolC mutant, primary screen, strain BW25113 ΔtolC::kan, 384-well; OD615; growth inhibition, % at 10 µM (by protocol); 65,000 compounds, 2.2% hits;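 active = growth inhibition at or above a cutoff equal to the mean over every tested compound plus 3 SD, cut at about 60% in these data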;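 note: growth measured after 20 h incubation at 37 °C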
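Assay system: tolC-deleted E. coli BW25113. Medium: kanamycin-containing LB broth (50 µg/mL). Dosing: 10 µM final, single dose. Timing: bacterial growth with compound for 20 h at 37 °C. Detection: A615 absorbance measurement. Read-out basis: growth inhibition in percent.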
M1 agonist – M1 muscarinic receptor agonists, primary screen, CHO-M1 cells, Fluo-4 calcium, agonist mode; Muscarinic acetylcholine receptor M1; Fluo-4 calcium fluorescence; stronger effect = higher value; B-score at 10 µM; 64,000 compounds, 3% hits;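 active = fluorescence rise, raw or as B-score row- and column-corrected plate score, outside the 99.7% band of its plate's samples, either direction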
M1 antag confirm – rat M1 muscarinic receptor antagonists, confirmation, CHO cells, Fluo-4 calcium, duplicate; calcium response (max-min fluorescence) at 10 µM; shares compounds with M1 antag; AID 677, 2007; 1,700 compounds, 43% hits; ACh EC80 antagonism; stronger effect = lower value;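 active = calcium response below the same-plate mean of wells given acetylcholine alone at its 80%-effect dose, minus 3 SD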
mGluR4 antag – human mGluR4 response to M1 antagonist hits, M1 allosteric modulator project, cell-based, antagonist mode, secondary assay 1. shares compounds with M1 antag. CHO-mGluR4 calcium flux, Fluo-4 fluorescence, glutamate EC80; stronger effect = lower value. fluorescence response (max-min) at 10 µM. 1,700 compounds, 0.9% hits;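 active = fluorescence response below the plate's average for near-maximal glutamate wells, less 3 SD of those wells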;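 note: raw unnormalized fluorescence span taken in the window right after glutamate addition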
Hits are given with their value; 0 = inactive; - = no result shown.

SMILES | AP complement | E coli WT exp | WNV NS2B-NS3 inh | M1 antag | tolC growth inh | M1 agonist | M1 antag confirm | mGluR4 antag
CCNC(=O)N1CCOCC1 | - | 0 | - | - | - | - | - | -
O=C(COc1ccc2ccccc2c1CN1CCOCC1)N1CCc2ccccc21 | 0 | 0 | 0 | -2.1 | 0 | 0 | 336 | 0
CCn1c(=O)cc(OCC(=O)Nc2cccnc2)c2ccccc21 | 0 | 0 | 0 | -1.7 | 0 | 0 | 0 | 0
CN(C1CCS(=O)(=O)C1)S(=O)C12CC3CC(CC(C3)C1)C2 (stereo not given) | 0 | 0 | 0 | 0 | 0 | 0 | - | -
Oc1c(C(Nc2ccccn2)c2ccccn2)ccc2cccnc12 (stereo not given) | 0 | 54 | 0 | -3.6 | 0 | 0 | 0 | 0
CCCC1(CCC)NC(=O)NC1=O | 0 | 0 | 0 | -2.9 | 0 | 0 | 0 | 0
O=C1C(=O)N(CCCN2CCOCC2)C(c2cccs2)/C1=C(/O)c1ccc2c(c1)OCO2 (stereo not given) | 0 | 0 | 0 | 0 | 0 | 0 | - | -
CCSc1sccc1C1C(C#N)=C(N)N(c2cccnc2)C2=C1C(=O)CC(C)(C)C2 (stereo not given) | 0 | 0 | 0 | -5.07 | 0 | 0 | 0 | 0
NC(=O)COc1ccc(=O)n(-c2ccccc2)n1 | 0 | 0 | 0 | -2.4 | 0 | 0 | 0 | 0
CCOc1ccc2nc(NC3=NCN(CC4CCCO4)CN3)nc(C)c2c1 (stereo not given) | - | - | 0 | 0 | - | 0 | - | -
Cc1ccc(N2CC(c3nc4ccccc4n3C)CC2=O)cc1C (stereo not given) | 0 | 0 | 0 | -4.05 | 0 | 0 | 447 | 0
O=C(c1ccco1)[C@@H]1[C@@H]2C(=O)N(c3ccccc3)C(=O)[C@@H]2C2c3ccccc3C=CN21 (stereo not given in full) | 0 | - | 0 | 0 | 0 | 0 | - | -
O=C(Nc1ccc2c(c1)OCO2)C1CCN(S(=O)(=O)c2cccc3cccnc23)CC1 | 0 | 0 | 0 | 0 | 0 | 0 | - | -
C=C(C)C(C)(C#CCN1CCCC1)OC(C)=O (stereo not given) | 0 | 0 | 0 | -1.5 | 0 | 0 | 526 | 0
Cc1ccc(OCCSc2nnc(NC(=O)c3ccco3)s2)cc1 | 0 | 0 | 0 | -3.6 | 0 | 0 | 0 | 0
CCOC(=O)c1c(C)[nH]c(O)c1C=Nc1ccccc1 | - | 0 | - | - | - | - | - | -
COc1ccccc1OCC(O)Cn1c(=N)n(CCN2CCCCC2)c2ccccc21 (stereo not given) | - | 0 | 0 | -1.6 | 0 | 0 | 0 | 0
N#CCC(CNc1ncc(C(F)(F)F)cc1Cl)OC(=O)c1cccc([N+](=O)[O-])c1 (stereo not given) | - | 0 | - | - | - | - | - | -
CC1CCc2cc(F)ccc2N1C(=O)CSc1nnc(-c2cccs2)n1C (stereo not given) | 0 | 0 | 0 | -6.1 | 0 | 0 | 0 | 0
COc1ccc(CN2CCN(c3ccccn3)CC2)cc1OCc1ccccc1 | 0 | 0 | 0 | -2.7 | 0 | 0 | 573 | 0
CC(C)OP(C)(=O)CN1CCN(CP(C)(=O)OC(C)C)CC1 (stereo not given) | 0 | 0 | 0 | 0 | 0 | 0 | - | -
CCN(CC)CCOC(=O)C1(c2ccc(OC)c(OC)c2)CCCC1 | 0 | 0 | 0 | -10.8 | 0 | 0 | 165 | 0
O=C(O)C1CCC(=O)N1C1c2ccccc2Oc2ccccc21 (stereo not given) | 0 | 0 | 0 | 0 | 0 | 0 | - | -
Cc1ccccc1-c1nn2c(-c3ccccc3)nnc2s1 | - | 0 | 0 | -2.7 | 0 | 0 | 0 | 0
COc1cccc(-c2nnc3sc(-c4ccc(C)cc4)nn23)c1 | 0 | 0 | 0 | 0 | 0 | 0 | - | -
O=C1Cc2cccc3cccc1c23 | - | 0 | - | - | - | - | - | -
